Experimental data taken from PMC6122986 (The Journal of Cell Biology, 2018).
Each block holds one molecule with its values, some of them ahead of it.

Tests used:
[1] = tested on: MTs in Drosophila S2 cells; test: Plus end-directed motility on MTs in cells; assay type: cell-based; conditions: TIRF microscopy, interphase S2 cells
Procedure, shortened: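 Live TIRF imaged mCherry-tagged constructs on cortical MTs of interphase S2 cells. Cells were plated on concanavalin A-coated glass after 16–18 h CuSO4 induction at 500 µM (high) or 25 µM (low). Frames were taken every 1 s (single colour) or 2 s (dual colour, with GFP-α-tubulin). Velocities came from manually tracking motile puncta, with kymographs for direction.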

[2] = tested on: MTs in Drosophila S2 cells; test: MT association / localization in Drosophila S2 cells by live cell imaging; assay type: cell-based; conditions: fixation with paraformaldehyde and permeabilization with detergent
Procedure, shortened: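 Drosophila S2 cells were grown in Schneider's medium with 10% heat-inactivated FBS at 25°C. Lines stably expressing C-terminally mCherry-tagged NOD truncations from a copper-inducible pMT vector were selected with blasticidin and/or hygromycin. Expression was induced with 500 µM or 25 µM CuSO4 for 16–18 h. Cells were imaged live on concanavalin A-coated glass and MT association scored as weak or strong. Retention was also checked after paraformaldehyde fixation and detergent permeabilization.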

[3] = biological target: FITC-labeled NOD "PT" motif-1 peptide (Drosophila melanogaster); test: MST

B1: NOD485: NOD truncation (1–485) that encompasses the motor domain and the noncanonical neck extension region (protein, UniProt P18105 1-485, looked up, fragment)
chain: MEGAKLSAVRIAVREAPYRQFLGRREPSVVQFPPWSDGKSLIVDQNEFHFDHAFPATISQDEMYQALILPLVDKLLEGFQCTALAYGQTGTGKSYSMGMTPPGEILPEHLGILPRALGDIFERVTARQENNKDAIQVYASFIEIYNEKPFDLLGSTPHMPMVAARCQRCTCLPLHSQADLHHILELGTRNRRVRPTNMNSNSSRSHAIVTIHVKSKTHHSRMNIVDLAGSEGVRRTGHEGVARQEGVNINLGLLSINKVVMSMAAGHTVIPYRDSVLTTVLQASLTAQSYLTFLACISPHQCDLSETLSTLRFGTSAKKLRLNPMQVARQKQSLAARTTHVFRQALCTSTAIKSNAANHNSIVVPKSKYSTTKPLSAVLHRTRSELGMTPKAKKRARELLELEETTLELSSIHIQDSSLSLLGFHSDSDKDRHLMPPPTGQEPRQASSQNSTLMGIVEETEPKESSKVQQSMVAPTVPTTVRCQL
motility on MTs in cells (in words) [1]: motility was not obvious
MT localization upon fixation (in words) [2]: significantly reduced upon fixation

Kd [3]: 725 nM
B2: Drosophila GST-EB1 (natural protein)
chain: MAVNVYSTNVTSENLSRHDMLAWVNDCLQSQFSKIEELCTGAAYCQFMDMLFPNSVPVKRVKFRTNLEHEYIQNFKILQAGFKKMSVDKIIPIDKLVKGRFQDNFEFLQWFKKFFDANYDGRDYDASAVREGAPMGFGSGAVKSLPGTAASGVSSSYRRGPSATTRPAMTSAVKPISKVLPRTNNAAPASRINACANSTGTVKKNDVSNSVNNQQIEEMSNQVMDMRINLEGLEKERDFYFSKLRDIEILCQEADDAEAHPIIQKILDILYATEDGFAPPDDAPPEDEEY
